{"source": "ChEMBL document CHEMBL5154719", "about": "“Probing Embryonic Development Enables the Discovery of Unique Small-Molecule Bone Morphogenetic Protein Potentiators” (J Med Chem, 2022)", "key": {"Embryonic stem cell [1]": {"test_system": "Embryonic stem cell", "assay": "Induction of cardiac differentiation in mouse ESC transfected with Myh6-GFP treated for 48 hrs and measured after 3 to 6 days by imaging analysis", "format": "functional, cell-based", "conditions": "time 3-6 day", "procedure,_shortened": "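mESC-Myh6-GFP seeded on 0.1% gelatine at 500 cells/well in LIF-free medium to differentiate spontaneously (day 0). Inhibitors given dose-dependently for 48 h over the stated day windows. Medium later changed to complete LIF-free medium. On day 11, cells PFA-fixed and DAPI-stained. GFP+ cardiomyocytes quantified by high-content imaging, normalized to DMSO; mean ± SEM.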"}, "[2]": {"target": "Glycogen synthase kinase-3 beta (Homo sapiens, UniProt P49841)", "sequence (P49841 whole entry)": "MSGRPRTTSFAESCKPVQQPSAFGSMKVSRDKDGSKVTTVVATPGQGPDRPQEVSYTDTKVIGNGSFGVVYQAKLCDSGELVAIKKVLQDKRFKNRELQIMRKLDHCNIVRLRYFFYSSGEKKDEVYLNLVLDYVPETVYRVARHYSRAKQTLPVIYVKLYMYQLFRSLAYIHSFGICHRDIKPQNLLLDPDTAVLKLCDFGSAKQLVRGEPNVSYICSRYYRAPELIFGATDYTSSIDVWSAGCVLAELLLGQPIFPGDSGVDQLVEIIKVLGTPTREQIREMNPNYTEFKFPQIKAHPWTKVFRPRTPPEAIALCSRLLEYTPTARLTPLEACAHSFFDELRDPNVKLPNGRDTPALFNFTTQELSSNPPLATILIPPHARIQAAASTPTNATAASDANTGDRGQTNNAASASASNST", "assay": "Inhibition of GSK3beta (unknown origin)"}, "[3]": {"assay": "Induction of alkaline phosphatase activation in mouse C2C12 cells assessed as fold increase incubated in presence of 50 ng/ml BMP4 at 1 uM relative to BMP4 alone", "format": "functional"}, "[4]": {"assay": "Inhibition of DMH-1 induced cardiogenesis in mouse ESC transfected with Myh6-GFP", "format": "functional, cell-based", "conditions": "embryonic stem cell", "procedure,_shortened": "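mESC-Myh6-GFP, 500 cells/well on gelatine, LIF-free medium from day 0. On day 3, compounds added (triplicates for IC50) with DMH-1 at 0.5 μM final, 0.2% DMSO, 6% FBS; 24 h. Medium then changed, refreshed days 7 and 9. Day 11: PFA fixation, DAPI stain, automated imaging of GFP intensity and cell count, normalized to DMH-1. Cell count below 70% of DMH-1 flagged as cytotoxic.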"}, "C2C12 [5]": {"test_system": "C2C12", "assay": "Induction of BMP-dependent osteogenesis in mouse C2C12 cells incubated for 72 hrs", "format": "functional, cell-based", "procedure,_shortened": "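C2C12 myoblasts, 2000 cells/well in DMEM with 6% heat-inactivated FBS, grown 16 h; compounds added in triplicate, then BMP-4 at 7.5 ng/mL; 72 h. ALP activity read by luminescence after lysis with CDP-Star substrate, 1 h at room temperature in the dark. Activity with 7.5 ng/mL BMP-4 in DMSO set to 100%. EC50 by curve fitting.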"}, "C2C12 [6]": {"test_system": "C2C12", "assay": "[…] of osteoblastogenesis in mouse C2C12 cells assessed as upregulation of Ocn gene expression in presence of BMP4 at 1 uM measured after 72 hrs", "format": "functional, cell-based", "procedure,_shortened": "(§1)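 C2C12 cells plated at 1 × 10⁵ cells/well and treated with compound (1 μM) plus BMP-4 (7.5 ng/mL) or DMSO for 72 h. RNA isolated and transcripts quantified by qRT-PCR using the ΔΔCp method. Mean of triplicates ± SD, normalized to DMSO.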"}, "C2C12 [7]": {"test_system": "C2C12", "assay": "Potentiation of BMP receptor in BMP-4 stimulated mouse C2C12 cells assessed as decrease in cytoplasmic Smad2 level preincubated for 24 hrs followed by BMP-4 stimulation and measured after 30 mins in presence of […]/BMP by Western blot analysis", "format": "cell-based", "conditions": "filed as activator, time 24.5 hrs", "procedure,_shortened": "(§2)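 C2C12 cells exposed to compound with TGFβ-2 (10 ng/mL) for 24 h; for nuclear readout, a further 30 min BMP-4 at 2 ng/mL. Cytoplasmic and nuclear fractions isolated in HEPES buffers, pH 7.5, with phosphatase and protease inhibitors. Smads detected by Western blot, luminescence normalized to total protein per lane (trichloroethanol stain), then to DMSO.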"}, "C2C12 [8]": {"test_system": "C2C12", "assay": "Potentiation of BMP receptor in mouse C2C12 cells assessed as decrease in cytoplasmic Smad2 level incubated for 24 hrs in presence of […]/BMP by Western blot analysis", "format": "cell-based", "conditions": "filed as activator", "procedure,_shortened": "as §2"}, "C2C12 [9]": {"test_system": "C2C12", "assay": "[…] of osteoblastogenesis in mouse C2C12 cells assessed as upregulation of Col1a1 gene expression in presence of BMP4 at 1 uM measured after 72 hrs", "format": "functional, cell-based", "procedure,_shortened": "as §1"}, "C2C12 [10]": {"test_system": "C2C12", "assay": "[…] of osteoblastogenesis in mouse C2C12 cells assessed as upregulation of Runx2 gene expression in presence of BMP4 at 1 uM measured after 72 hrs", "format": "functional, cell-based", "procedure,_shortened": "as §1"}, "C2C12 [11]": {"test_system": "C2C12", "assay": "[…] of osteoblastogenesis in mouse C2C12 cells assessed as upregulation of Osx gene expression in presence of BMP4 at 1 uM measured after 72 hrs", "format": "functional, cell-based", "procedure,_shortened": "as §1"}, "C2C12 [12]": {"test_system": "C2C12", "assay": "Potentiation of BMP receptor in mouse C2C12 cells assessed as increase in Id1 gene expression level incubated for 24 hrs by qRT-PCR analysis", "conditions": "filed as activator"}, "C2C12 [13]": {"test_system": "C2C12", "assay": "Potentiation of BMP receptor in mouse C2C12 cells assessed as increase in Id2 gene expression level incubated for 24 hrs by qRT-PCR analysis", "conditions": "filed as activator"}, "SAOS-2": {"test_system": "SAOS-2", "assay": "Induction of osteoblastic mineralization in human SAOS-2 cells at 25 nM followed by BMP-4 addition measured after 11 days of osteogenic differentiation", "format": "functional, cell-based", "conditions": "time 11.0 day", "procedure,_shortened": "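SaOS-2 cells, 8×10³ cells/well, in osteogenic medium (10 mM β-glycerophosphate, 0.2 mM ascorbic acid, 10 nM dexamethasone) with 2 ng/mL BMP-4 or BMP-2 for 11 days. Medium and compound changed every 3 days; ascorbate refreshed daily; DMSO 0.01% vehicle. Mineralization by von Kossa staining; stained area quantified from at least four images per condition at 100× magnification.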"}, "C2C12 [14]": {"test_system": "C2C12", "assay": "[…] of osteoblastogenesis in mouse C2C12 cells assessed as upregulation of Opn gene expression in presence of BMP4 at 1 uM measured after 72 hrs", "format": "functional, cell-based", "procedure,_shortened": "as §1"}, "C2C12 [15]": {"test_system": "C2C12", "assay": "[…] of osteoblastogenesis in mouse C2C12 cells assessed as upregulation of Alp gene expression in presence of BMP4 at 1 uM measured after 72 hrs", "format": "functional, cell-based", "procedure,_shortened": "as §1"}, "Embryonic stem cell [16]": {"test_system": "Embryonic stem cell", "assay": "Induction of cardiac differentiation in mouse ESC transfected with Myh6-GFP treated for 48 hrs and measured after 4 to 6 days by imaging analysis", "format": "functional, cell-based", "conditions": "time 4-6 day"}}, "note": "Active and inactive are the calls of the source. The rule behind the calls is not given here."}
{"smiles": "c1cc(-c2cnn3cc(-c4ccc(OCCN5CCCCC5)cc4)cnc23)ccn1", "values": [{"measurement": "Activity", "setting": "Embryonic stem cell [1]", "result": "Active"}]}
{"smiles": "Cc1cc(Nc2cc(Cl)nc(Oc3ccc([N+](=O)[O-])cc3)n2)n[nH]1", "values": [{"measurement": "IC50", "setting": "[2]", "result": 0.002, "unit": "µM"}, {"measurement": "fold change (FC)", "setting": "[3]", "result": 2}, {"measurement": "IC50", "setting": "[4]", "result": 0.2, "unit": "µM"}, {"measurement": "Activity", "setting": "C2C12 [5]", "result": "Active"}]}
{"smiles": "O=c1c(-c2ccc(C(F)(F)F)cc2)c(-n2cncn2)oc2ccccc12", "values": [{"measurement": "Activity", "setting": "C2C12 [6]", "result": "Active"}, {"measurement": "Activity", "setting": "C2C12 [7]", "result": "Active"}, {"measurement": "Activity", "setting": "C2C12 [8]", "result": "Active"}, {"measurement": "Activity", "setting": "C2C12 [9]", "result": "Active"}, {"measurement": "Activity", "setting": "C2C12 [10]", "result": "Active"}, {"measurement": "Activity", "setting": "C2C12 [11]", "result": "Active"}, {"measurement": "Activity", "setting": "C2C12 [12]", "result": "Active"}, {"measurement": "Activity", "setting": "C2C12 [13]", "result": "Active"}, {"measurement": "Activity", "setting": "SAOS-2", "result": "Active"}, {"measurement": "Activity", "setting": "C2C12 [14]", "result": "Active"}, {"measurement": "IC50", "setting": "[4]", "result": 0.2, "unit": "µM"}, {"measurement": "Activity", "setting": "C2C12 [5]", "result": "Active"}, {"measurement": "Activity", "setting": "C2C12 [15]", "result": "Active"}]}
{"smiles": "NC(=O)c1ccc(-c2nc(-c3ccccn3)c(-c3ccc4c(c3)OCO4)[nH]2)cc1", "values": [{"measurement": "Activity", "setting": "Embryonic stem cell [16]", "result": "Active"}]}
